Data reported in ChEMBL document CHEMBL1144843, “Design and campaign synthesis of pyridine-based histone deacetylase inhibitors” (Bioorg Med Chem Lett, 2008).
≈ marks a conversion by molar mass, not a printed value.

How the values were obtained:
[1] = target: Voltage-gated inwardly rectifying potassium channel KCNH2 (Homo sapiens, UniProt Q12809); experiment: Inhibition of human ERG channel
[2] = test system: HCT-116; experiment: Antiproliferative activity against human HCT116 cells after 72 hrs; type: functional, cell-based; details: HCT-116, 72 h
Method in brief: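 HCT116 cells seeded at 1 × 10³ cells/well and left to adhere overnight, then exposed to inhibitors for 72 h. MTS tetrazolium dye added and incubated a further 3 h, with absorbance read at 490 nm.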

[3] = Lipophilicity, log D at pH 7.4; type: physicochemical; details: buffer
[4] = Solubility at pH 7.4; type: physicochemical; details: buffer
[5] = target: Histone deacetylase 1 (Homo sapiens, UniProt Q13547); experiment: Inhibition of human HDAC1 expressed in Hi5 cells; design: species or system BTI-TN-5B1-4
Method in brief: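 C-terminally FLAG-tagged HDAC1 purified on anti-FLAG M2 agarose. Development 30 min at ambient temperature, fluorescence read at ex 360/em 465 nm. IC50 taken from dose–response curves.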

[6] = Half life in rat at 63.6 umol/kg, po; type: ADME, organism-based; details: in vivo
[7] = Clearance in rat at 2.5 umol/kg, iv; type: ADME, organism-based; details: in vivo
[8] = Half life in rat at 2.5 umol/kg, iv; type: ADME, organism-based; details: in vivo
[9] = Half life in rat at 56.7 umol/kg, po; type: ADME, organism-based; details: in vivo
[10] = Volume of distribution at steady state in rat at 2.5 umol/kg, iv; type: ADME, organism-based; details: in vivo, read-out: Vdss
[11] = Clearance in rat at 5 umol/kg, iv; type: ADME, organism-based; details: in vivo
[12] = Volume of distribution at steady state in rat at 5 umol/kg, iv; type: ADME, organism-based; details: in vivo, read-out: Vdss
[13] = Half life in rat at 56.4 umol/kg, po; type: ADME, organism-based; details: in vivo
[14] = Half life in rat at 55 umol/kg, po; type: ADME, organism-based; details: in vivo
[15] = Half life in rat at 67.1 umol/kg, po; type: ADME, organism-based; details: in vivo
[16] = Half life in rat at 5 umol/kg, iv; type: ADME, organism-based; details: in vivo
[17] = Half life in rat at 55.6 umol/kg, po; type: ADME, organism-based; details: in vivo
[18] = Half life in rat at 10 umol/kg, po; type: ADME, organism-based; details: in vivo
[19] = Half life in rat at 65.2 umol/kg, po; type: ADME, organism-based; details: in vivo
[20] = test system: Plasma; experiment: Fraction unbound to rat plasma protein in mouse; type: ADME, cell-free
[21] = Volume of distribution at steady state in Beagle dog at 0.8 umol/kg, iv; type: ADME, organism-based, Canis lupus familiaris; details: in vivo, read-out: Vdss
[22] = test system: Plasma; experiment: Fraction unbound to […]; type: ADME, cell-free, Canis lupus familiaris
[23] = Half life in Beagle dog at 3 umol/kg, po; type: ADME, organism-based, Canis lupus familiaris; details: in vivo
[24] = Half life in Beagle dog at 0.8 umol/kg, iv; type: ADME, organism-based, Canis lupus familiaris; details: in vivo
[25] = Half life in mouse at 65.2 umol/kg, po; type: ADME, organism-based; details: in vivo
[26] = test system: Plasma; experiment: Fraction unbound to rat plasma protein in rat; type: ADME, cell-free
[27] = Bioavailability in Beagle dog at 3 umol/kg, po; type: ADME, organism-based, Canis lupus familiaris; details: in vivo
[28] = Clearance in Beagle dog at 0.8 umol/kg, iv; type: ADME, organism-based, Canis lupus familiaris; details: in vivo

Sequence of Voltage-gated inwardly rectifying potassium channel KCNH2 (Q12809 whole entry): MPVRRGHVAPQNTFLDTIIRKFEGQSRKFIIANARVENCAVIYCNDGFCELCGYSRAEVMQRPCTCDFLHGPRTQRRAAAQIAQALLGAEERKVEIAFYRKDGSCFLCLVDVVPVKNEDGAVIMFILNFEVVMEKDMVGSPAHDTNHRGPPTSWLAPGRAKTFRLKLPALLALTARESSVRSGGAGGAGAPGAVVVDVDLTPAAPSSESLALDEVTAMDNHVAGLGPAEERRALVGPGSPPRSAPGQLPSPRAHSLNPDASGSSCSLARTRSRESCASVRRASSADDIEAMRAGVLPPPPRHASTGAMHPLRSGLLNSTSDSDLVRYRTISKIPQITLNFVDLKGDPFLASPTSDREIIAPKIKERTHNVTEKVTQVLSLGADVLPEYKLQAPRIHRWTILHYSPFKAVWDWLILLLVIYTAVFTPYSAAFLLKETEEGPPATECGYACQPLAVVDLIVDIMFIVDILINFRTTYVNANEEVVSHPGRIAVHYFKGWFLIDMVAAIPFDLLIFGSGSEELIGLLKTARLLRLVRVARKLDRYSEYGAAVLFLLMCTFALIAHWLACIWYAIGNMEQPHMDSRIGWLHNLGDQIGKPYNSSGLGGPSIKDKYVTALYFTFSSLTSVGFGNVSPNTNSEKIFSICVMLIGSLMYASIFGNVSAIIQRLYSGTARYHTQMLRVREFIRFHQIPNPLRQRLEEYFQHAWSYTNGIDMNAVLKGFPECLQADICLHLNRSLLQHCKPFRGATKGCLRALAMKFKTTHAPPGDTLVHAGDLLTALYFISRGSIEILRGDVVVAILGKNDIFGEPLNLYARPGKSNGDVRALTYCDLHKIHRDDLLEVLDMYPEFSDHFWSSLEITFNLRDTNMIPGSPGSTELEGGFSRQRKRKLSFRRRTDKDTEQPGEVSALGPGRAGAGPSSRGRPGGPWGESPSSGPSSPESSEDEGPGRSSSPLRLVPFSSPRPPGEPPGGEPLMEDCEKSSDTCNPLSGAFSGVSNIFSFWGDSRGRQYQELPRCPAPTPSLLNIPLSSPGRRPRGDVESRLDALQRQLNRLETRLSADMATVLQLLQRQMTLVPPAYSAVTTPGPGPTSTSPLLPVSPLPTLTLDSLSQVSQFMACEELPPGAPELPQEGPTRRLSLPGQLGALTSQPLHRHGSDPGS
Sequence of Histone deacetylase 1 (Q13547 whole entry): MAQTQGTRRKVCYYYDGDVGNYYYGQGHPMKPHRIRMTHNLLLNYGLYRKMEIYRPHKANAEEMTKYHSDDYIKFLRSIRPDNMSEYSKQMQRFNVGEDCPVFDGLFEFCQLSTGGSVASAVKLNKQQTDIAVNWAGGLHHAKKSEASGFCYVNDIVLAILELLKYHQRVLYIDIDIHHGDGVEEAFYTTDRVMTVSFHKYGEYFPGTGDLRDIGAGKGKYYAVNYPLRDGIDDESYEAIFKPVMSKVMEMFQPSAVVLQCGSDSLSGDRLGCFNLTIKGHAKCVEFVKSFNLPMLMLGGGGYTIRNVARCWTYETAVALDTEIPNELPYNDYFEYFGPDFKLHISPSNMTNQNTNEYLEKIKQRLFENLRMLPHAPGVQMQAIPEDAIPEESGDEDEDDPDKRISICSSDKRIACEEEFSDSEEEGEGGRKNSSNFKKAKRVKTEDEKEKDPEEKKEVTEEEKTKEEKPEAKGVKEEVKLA

Compound | IC50 [1] [µM] | IC50 [2] [nM] | logD [3] | solubility [4] [µM] | IC50 [5] [nM] | clearance [11] [mL/min/kg] | Vd [12] [L/kg] | further results
CCN1CCN(Cc2cnc(-c3ccc(C(=O)Nc4ccccc4N)cc3)c(C)c2)CC1 | > 25.1 | 229 | 1.2 | > 2350 | 18.6 | – | – | –
Nc1ccccc1NC(=O)c1ccc(-c2ncc(CN3CCC3)cc2Cl)cc1 | 22.4 | 302 | – | 1340 (≈ 526 µg/mL) | 18.6 | – | – | half-life [6]: 312 min
CCN1CCN(Cc2cnc(-c3ccc(C(=O)Nc4ccccc4N)cc3)c(F)c2)CC1 | > 31.6 | 437 | – | > 2420 | 38 | – | – | –
CCN1CCN(Cc2cnc(-c3ccc(C(=O)Nc4ccccc4N)cc3)c(C#N)c2)CC1 | > 25.1 | 138 | 1.14 | > 1940 | 9.77 | – | – | clearance [7]: 47.5 mL/min/kg; half-life [8]: 66 min; half-life [9]: 192 min; Vd [10]: 3.6 L/kg
CC(C)N1CCN(Cc2cnc(-c3ccc(C(=O)Nc4ccccc4N)cc3)c(F)c2)CC1 | > 31.6 | 646 | 1.6 | > 2160 | 33.1 | – | – | –
N#Cc1cccnc1-c1ccc(C(=O)Nc2ccccc2N)cc1 | > 31.6 | 288 | 1.58 | 35 (≈ 11 µg/mL) | 12.3 | 56.1 | 1 | –
CC(C)N1CCN(Cc2cnc(-c3ccc(C(=O)Nc4ccccc4N)cc3)c(Cl)c2)CC1 | 7.08 | 309 | 1.68 | > 1490 | 13.2 | – | – | –
Cc1cc(CN2CCN(C(C)C)CC2)cnc1-c1ccc(C(=O)Nc2ccccc2N)cc1 | – | 240 | 1.44 | > 2620 | – | – | – | half-life [13]: 204 min
CC(C)N1CCN(Cc2cnc(-c3ccc(C(=O)Nc4ccccc4N)cc3)c(C#N)c2)CC1 | 19.1 | 141 | 1.28 | 1380 (≈ 630 µg/mL) | 10.5 | – | – | clearance [7]: 44 mL/min/kg; half-life [8]: 120 min; Vd [10]: 5.1 L/kg; half-life [14]: 258 min
Cc1cc(CN2CCC2)cnc1-c1ccc(C(=O)Nc2ccccc2N)cc1 | – | 309 | 1.18 | 2240 (≈ 834 µg/mL) | 21.4 | 30.2 | 6.9 | half-life [15]: 330 min; half-life [16]: 180 min
CCN1CCN(Cc2cnc(-c3ccc(C(=O)Nc4ccccc4N)cc3)c(Cl)c2)CC1 | 8.32 | 339 | 1.81 | – | 16.2 | – | – | half-life [17]: 264 min
Nc1ccccc1NC(=O)c1ccc(-c2ncc(CN3CCC3)cc2F)cc1 | > 25.1 | 372 | 1.69 | 841 (≈ 317 µg/mL) | 50.1 | 34 | 6.3 | half-life [16]: 216 min; half-life [18]: 324 min
N#Cc1cc(CN2CCC2)cnc1-c1ccc(C(=O)Nc2ccccc2N)cc1 | > 25.1 | 138 | 1.22 | 746 (≈ 286 µg/mL) | 9.77 | 19.6 | 5.4 | half-life [19]: 330 min; fu [20]: 54%; Vd [21]: 2.32 L/kg; fu [22]: 48%; half-life [16]: 228 min; half-life [23]: 126 min; half-life [24]: 114 min; half-life [25]: 180 min; fu [26]: 53%; bioavailability [27]: 13%; clearance [28]: 30 mL/min/kg
